According to ChEMBL document CHEMBL1154855 (Eur J Med Chem, 2010):
≈ marks a conversion by molar mass, not a printed value.

How the values were obtained:
[1] = system: Human immunodeficiency virus 2; test: Antiviral activity against HIV2 ROD infected in human MT4 cells assessed as protection from virus-induced cytopathogenicity after 5 days by MTT assay; format: functional, organism-based; settings: Human immunodeficiency virus 2, ISOLATE ROD, MT4, 120 h
Outline: (§1)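 MT-4 cells at 3 × 10^4 per well were infected with HIV (IIIB or ROD) at 50% cell culture infective doses. Graded compound concentrations were added immediately after infection. Plates were incubated for 5 days at 37 °C and viable cells were counted by MTT.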

[2] = Cytotoxicity against HIV2 ROD infected human MT4 cells by MTT assay; format: cell-based; settings: MT4 cells infected with HIV-2 ROD
Outline: (§2)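 MT-4 cells (3 × 10^4 per well) were cultured in microdilution trays with various concentrations of compound, then incubated 5 days at 37 °C, and viable cell number was read by MTT.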

[3] = system: Respiratory syncytial virus; test: Antiviral activity against Respiratory syncytial virus infected in human HeLa cells assessed as protection from virus-induced cytopathogenicity after 4 days by MTT assay; format: functional, organism-based; settings: 96 h
[4] = system: Vesicular stomatitis virus; test: Antiviral activity against VSV infected in HEL cells assessed as protection from virus-induced cytopathogenicity after 1 to 2 days by MTT assay; format: functional, organism-based
Punta Toro virus = test: Antiviral activity against Punta Toro virus infected in african green monkey Vero cells assessed as protection from virus-induced cytopathogenicity by MTT assay; format: functional, organism-based
[5] = system: Vesicular stomatitis virus; test: Antiviral activity against VSV infected in human HeLa cells assessed as protection from virus-induced cytopathogenicity after 1 to 2 days by MTT assay; format: functional, organism-based
[6] = Cytotoxicity against HIV1 3B-infected human MT4 cells by MTT assay; format: cell-based; settings: MT4 cells infected with HIV-1 3B; outline: as §2
Feline coronavirus = test: Antiviral activity against Feline coronavirus infected in cat CRFK cells assessed as protection from virus-induced cytopathogenicity by MTT assay; format: functional, organism-based; settings: Alphacoronavirus 1, CRFK
[7] = system: Human immunodeficiency virus 1; test: Antiviral activity against HIV1 3B-infected in human MT4 cells assessed as protection from virus-induced cytopathogenicity after 5 days by MTT assay; format: functional, organism-based; settings: Human immunodeficiency virus 1, 3B, MT4, 120 h; outline: as §1
Influenza A virus [8] = test: Antiviral activity against Influenza A virus H1N1 infected in MDCK cells assessed as protection from virus-induced cytopathogenicity after 6 to 7 days by MTT assay; format: functional, organism-based
Influenza B virus = test: Antiviral activity against Influenza B virus infected in MDCK cells assessed as protection from virus-induced cytopathogenicity after 6 to 7 days by MTT assay; format: functional, organism-based
[9] = system: Mammalian orthoreovirus 1; test: Antiviral activity against Reovirus 1 infected in african green monkey Vero cells assessed as protection from virus-induced cytopathogenicity after 6 to 7 days by MTT assay; format: functional, organism-based; settings: Mammalian orthoreovirus 1, Vero
Influenza A virus [10] = test: Antiviral activity against Influenza A virus H3N2 infected in MDCK cells assessed as protection from virus-induced cytopathogenicity after 6 to 7 days by MTT assay; format: functional, organism-based
Human alphaherpesvirus 2 = test: Antiviral activity against Herpes simplex virus 2 G infected in HEL cells assessed as protection from virus-induced cytopathogenicity after 2 to 3 days by MTT assay; format: functional, organism-based; settings: Human alphaherpesvirus 2, strain G
Human respirovirus 3 = test: Antiviral activity against PIV 3 infected in african green monkey Vero cells assessed as protection from virus-induced cytopathogenicity after 6 to 7 days by MTT assay; format: functional, organism-based; settings: Human respirovirus 3, Vero
Sindbis virus = test: Antiviral activity against Sindbis virus infected in african green monkey Vero cells assessed as protection from virus-induced cytopathogenicity after 2 to 3 days by MTT assay; format: functional, organism-based
HEL [11] = test: Cytotoxicity against VSV infected HEL cells by trypan blue exclusion method; format: cell-based; settings: human, hel
Outline: (§3)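 Uninfected confluent cultures were run in parallel with the infected cultures. Medium was replaced by 1 ml maintenance medium with serial compound concentrations; cell controls received no compound. Cultures were incubated at 37 °C. After 2 and 7 days, compound was withdrawn and viability was determined by trypan blue exclusion.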

HEL [12] = test: Cytotoxicity against Herpes simplex virus 1 KOS infected HEL cells by trypan blue exclusion method; format: cell-based; settings: human, hel; outline: as §3
HEL [13] = test: Cytotoxicity against acyclovir-sensitive Herpes simplex virus 1 KOS infected HEL cells by trypan blue exclusion method; format: cell-based; settings: human; outline: as §3
HEL [14] = test: Cytotoxicity against Vaccinia virus infected HEL cells by trypan blue exclusion method; format: cell-based; settings: human, hel; outline: as §3
HEL [15] = test: Cytotoxicity against Herpes simplex virus 2 G infected HEL cells by trypan blue exclusion method; format: cell-based; settings: human, hel; outline: as §3
Klebsiella pneumoniae = test: Antibacterial activity against Klebsiella pneumoniae after 24 hrs by broth microdilution method; format: functional; settings: Klebsiella pneumoniae, 24 h; read-out: MIC
Outline: (§4)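 Clinical isolates. Each dilution received 100 μl of 0.5 McFarland fresh culture. Solvent (DMSO), growth and standard controls were included. Tubes were incubated at 37 °C for 24 h. MIC is the highest dilution showing no turbidity. Tests were run in triplicate, with at least two repetitions.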

HeLa [16] = test: Cytotoxicity against Human coxsackievirus B4 infected human HeLa cells by trypan blue exclusion method; format: cell-based; settings: hela; outline: as §3
Proteus mirabilis = test: Antibacterial activity against Proteus mirabilis after 24 hrs by broth microdilution method; format: functional; settings: Proteus mirabilis, 24 h; read-out: MIC; outline: as §4
Streptococcus viridans = test: Antibacterial activity against Streptococcus viridans after 24 hrs by broth microdilution method; format: functional; settings: Streptococcus viridans, 24 h; read-out: MIC; outline: as §4
Human alphaherpesvirus 1 [17] = test: Antiviral activity against acyclovir-sensitive Herpes simplex virus 1 KOS infected in HEL cells assessed as protection from virus-induced cytopathogenicity after 2 to 3 days by MTT assay; format: functional, organism-based; settings: Human alphaherpesvirus 1, KOS
Coxsackievirus B4 [18] = test: Antiviral activity against Human coxsackievirus B4 infected in human HeLa cells assessed as protection from virus-induced cytopathogenicity after 2 days by MTT assay; format: functional, organism-based; settings: Enterovirus B, 48 h
HeLa [19] = test: Cytotoxicity against Respiratory syncytial virus infected human HeLa cells by trypan blue exclusion method; format: cell-based; settings: hela; outline: as §3
HeLa [20] = test: Cytotoxicity against VSV infected human HeLa cells by trypan blue exclusion method; format: cell-based; settings: hela; outline: as §3
Vero [21] = test: Cytotoxicity against PIV 3 infected african green monkey Vero cells by trypan blue exclusion method; format: cell-based; settings: chlorocebus sabaeus, vero; outline: as §3
MDCK [22] = test: Cytotoxicity against Influenza B virus infected MDCK cells by trypan blue exclusion method; format: cell-based, Canis lupus familiaris; settings: dog
Vero [23] = test: Cytotoxicity against Reovirus 1 infected african green monkey Vero cells by trypan blue exclusion method; format: cell-based; settings: chlorocebus sabaeus, vero; outline: as §3
Vero [24] = test: Cytotoxicity against Sindbis virus infected african green monkey Vero cells by trypan blue exclusion method; format: cell-based; settings: chlorocebus sabaeus, vero; outline: as §3
Coxsackievirus B4 [25] = test: Antiviral activity against Human coxsackievirus B4 infected in african green monkey Vero cells assessed as protection from virus-induced cytopathogenicity after 2 days by MTT assay; format: functional, organism-based; settings: Enterovirus B, 48 h
[26] = Cytotoxicity against Feline herpesvirus infected cat CRFK cells by trypan blue exclusion method; format: cell-based, Felis catus; settings: crfk; outline: as §3
Escherichia coli = test: Antibacterial activity against Escherichia coli after 24 hrs by broth microdilution method; format: functional; settings: Escherichia coli, 24 h; read-out: MIC; outline: as §4
Vero [27] = test: Cytotoxicity against Human coxsackievirus B4 infected african green monkey Vero cells by trypan blue exclusion method; format: cell-based; settings: chlorocebus sabaeus, vero; outline: as §3
Human alphaherpesvirus 1 [28] = test: Antiviral activity against Herpes simplex virus 1 KOS infected in HEL cells assessed as protection from virus-induced cytopathogenicity after 2 to 3 days by MTT assay; format: functional, organism-based; settings: Human alphaherpesvirus 1, KOS
Felid alphaherpesvirus 1 = test: Antiviral activity against Feline herpesvirus infected in cat CRFK cells assessed as protection from virus-induced cytopathogenicity by MTT assay; format: functional, organism-based; settings: Felid alphaherpesvirus 1, CRFK
MDCK [29] = test: Cytotoxicity against Influenza A virus subtype H3N2 infected MDCK cells by trypan blue exclusion method; format: cell-based, Canis lupus familiaris; settings: dog
[30] = Cytotoxicity against Feline coronavirus infected cat CRFK cells by trypan blue exclusion method; format: cell-based, Felis catus; settings: crfk; outline: as §3
MDCK [31] = test: Cytotoxicity against Influenza A virus subtype H1N1 infected MDCK cells by trypan blue exclusion method; format: cell-based, Canis lupus familiaris; settings: dog
Vero [32] = test: Cytotoxicity against Punta Toro virus infected african green monkey Vero cells by trypan blue exclusion method; format: cell-based; settings: chlorocebus sabaeus, vero; outline: as §3

Row | SMILES | IC50 [1] [nM] | CC50 [2] [nM] | EC50 [3] [nM] | EC50 [4] [nM] | EC50 (Punta Toro virus) [nM] | EC50 [5] [nM] | EC50 (Feline coronavirus) [nM] | EC50 (Influenza A virus [8]) [nM] | EC50 (Influenza B virus) [nM] | EC50 [9] [nM] | EC50 (Influenza A virus [10]) [nM] | EC50 (Human alphaherpesvirus 2) [nM] | EC50 (Human respirovirus 3) [nM] | EC50 (Sindbis virus) [nM] | CC50 (HEL [11]) [nM] | CC50 (HEL [12]) [nM] | CC50 (HEL [13]) [nM] | CC50 (HEL [14]) [nM] | CC50 (HEL [15]) [nM] | MIC (Proteus mirabilis) [µM] | further results
1 | CCCCCCCCCC(=O)Oc1ccc(/C=C/C(=O)CC(=O)/C=C/c2ccc(OC(=O)CCCCCCCCC)c(OC)c2)cc1OC | 79 | > 79 | > 147 | > 147 | > 147 | 147 | > 29 | > 147 | > 147 | > 147 | > 147 | > 147 | > 147 | > 147 |  |  |  |  |  |  | CC50 [6]: > 81 nM; IC50 [7]: 81 nM
2 | O=c1[nH]c(=O)n([C@H]2C[C@H](O)[C@@H](CO)O2)cc1/C=C/Br [BRIVUDINE] |  |  |  | > 250000 |  |  |  |  |  |  |  |  |  |  | > 250000 | > 250000 | > 250000 | > 250000 | > 250000 |  | 
3 | COc1cc(/C=C/C(=O)CC(=O)/C=C/c2ccc(OC(=O)CCC(NC(=O)c3ccc(NCc4cnc5nc(N)[nH]c(=O)c5n4)cc3)C(=O)O)c(OC)c2)ccc1OC(=O)CCC(NC(=O)c1ccc(NCc2cnc3nc(N)[nH]c(=O)c3n2)cc1)C(=O)O (stereo not given) | 46 | > 46 | > 82 | > 82 | > 82 | > 82 | > 30 | > 82 | > 82 | > 82 | > 82 | > 82 | > 82 | > 82 | > 82 | > 82 | > 82 | > 82 | > 82 | 0.54 (≈ 0.656 µg/mL) | MIC (Klebsiella pneumoniae): 0.27 µM (≈ 0.328 µg/mL); CC50 (HeLa [16]): > 82 nM; MIC (Streptococcus viridans): 0.27 µM (≈ 0.328 µg/mL); EC50 (Human alphaherpesvirus 1 [17]): > 82 nM; EC50 (Coxsackievirus B4 [18]): > 82 nM; CC50 (HeLa [19]): > 82 nM; CC50 (HeLa [20]): > 82 nM; CC50 [6]: > 36 nM; IC50 [7]: 36 nM; CC50 (Vero [21]): > 82 nM; CC50 (MDCK [22]): 82 nM; CC50 (Vero [23]): > 82 nM; CC50 (Vero [24]): > 82 nM; EC50 (Coxsackievirus B4 [25]): > 82 nM; CC50 [26]: 11 nM; MIC (Escherichia coli): 0.27 µM (≈ 0.328 µg/mL); CC50 (Vero [27]): > 82 nM; EC50 (Human alphaherpesvirus 1 [28]): > 82 nM; EC50 (Felid alphaherpesvirus 1): > 30 nM
4 | COc1cc(/C=C/C(=O)CC(=O)/C=C/c2ccc(O)c(OC)c2)ccc1O [CURCUMIN] |  |  | > 10 |  | > 10 | > 10 | > 271 | > 271 | > 271 | > 10 | > 271 | 10 | > 10 | > 10 | > 2 | ≥ 10 | > 2 | > 2 | > 2 | 1.23 (≈ 0.453 µg/mL) | CC50 (HeLa [16]): ≥ 10 nM; MIC (Streptococcus viridans): 2.47 µM (≈ 0.91 µg/mL); EC50 (Human alphaherpesvirus 1 [17]): 10 nM; EC50 (Coxsackievirus B4 [18]): > 10 nM; CC50 (MDCK [29]): > 92 nM; CC50 (HeLa [19]): ≥ 10 nM; CC50 (HeLa [20]): ≥ 10 nM; CC50 [30]: > 271 nM; CC50 (Vero [21]): 54 nM; CC50 (MDCK [22]): > 92 nM; CC50 (Vero [23]): 54 nM; CC50 (Vero [24]): 54 nM; EC50 (Coxsackievirus B4 [25]): > 10 nM; CC50 [26]: > 271 nM; CC50 (MDCK [31]): > 92 nM; CC50 (Vero [27]): 54 nM; EC50 (Human alphaherpesvirus 1 [28]): > 10 nM; CC50 (Vero [32]): 54 nM; EC50 (Felid alphaherpesvirus 1): > 271 nM
5 | CCCCCCCCCCCCCCCC(=O)Oc1ccc(/C=C/C(=O)CC(=O)/C=C/c2ccc(OC(=O)CCCCCCCCCCCCCCC)c(OC)c2)cc1OC |  |  |  |  |  |  |  |  |  |  |  |  |  |  |  |  |  |  |  | 0.53 (≈ 0.448 µg/mL) | MIC (Klebsiella pneumoniae): 0.53 µM (≈ 0.448 µg/mL); MIC (Escherichia coli): 0.53 µM (≈ 0.448 µg/mL)
